# Activity calls are given as the source filed them. The rule behind the calls is not given here.
# Experiments:
# HCC827 [1] = test: Cytotoxicity in human HCC827 cells assessed as reduction in cell viability incubated for 96 hrs by MTS method; format: functional
# [2] = Inhibition of GST-tagged human EGFR D770GY mutant using poly(Glu, Tyr) 4:1 substrate incubated for 120 mins by kinase-Glo plus luminescent kinase assay
# [3] = Inhibition of GST-tagged human HER2 V777_G778insCG mutant mutant using poly(Glu, Tyr) 4:1 substrate incubated for 120 mins by kinase-Glo plus luminescent kinase assay
# [4] = biological target: T1, Tyrosine-protein kinase JAK3 (Homo sapiens) (UniProt P52333); test: Binding affinity to wild-type human partial length JAK3 JH1 catalytic domain (I781 to S1124 residues) expressed in mammalian expression system assessed as residual binding level at 10000 nM by Kinomescan method relative to control
# T1 sequence (whole entry): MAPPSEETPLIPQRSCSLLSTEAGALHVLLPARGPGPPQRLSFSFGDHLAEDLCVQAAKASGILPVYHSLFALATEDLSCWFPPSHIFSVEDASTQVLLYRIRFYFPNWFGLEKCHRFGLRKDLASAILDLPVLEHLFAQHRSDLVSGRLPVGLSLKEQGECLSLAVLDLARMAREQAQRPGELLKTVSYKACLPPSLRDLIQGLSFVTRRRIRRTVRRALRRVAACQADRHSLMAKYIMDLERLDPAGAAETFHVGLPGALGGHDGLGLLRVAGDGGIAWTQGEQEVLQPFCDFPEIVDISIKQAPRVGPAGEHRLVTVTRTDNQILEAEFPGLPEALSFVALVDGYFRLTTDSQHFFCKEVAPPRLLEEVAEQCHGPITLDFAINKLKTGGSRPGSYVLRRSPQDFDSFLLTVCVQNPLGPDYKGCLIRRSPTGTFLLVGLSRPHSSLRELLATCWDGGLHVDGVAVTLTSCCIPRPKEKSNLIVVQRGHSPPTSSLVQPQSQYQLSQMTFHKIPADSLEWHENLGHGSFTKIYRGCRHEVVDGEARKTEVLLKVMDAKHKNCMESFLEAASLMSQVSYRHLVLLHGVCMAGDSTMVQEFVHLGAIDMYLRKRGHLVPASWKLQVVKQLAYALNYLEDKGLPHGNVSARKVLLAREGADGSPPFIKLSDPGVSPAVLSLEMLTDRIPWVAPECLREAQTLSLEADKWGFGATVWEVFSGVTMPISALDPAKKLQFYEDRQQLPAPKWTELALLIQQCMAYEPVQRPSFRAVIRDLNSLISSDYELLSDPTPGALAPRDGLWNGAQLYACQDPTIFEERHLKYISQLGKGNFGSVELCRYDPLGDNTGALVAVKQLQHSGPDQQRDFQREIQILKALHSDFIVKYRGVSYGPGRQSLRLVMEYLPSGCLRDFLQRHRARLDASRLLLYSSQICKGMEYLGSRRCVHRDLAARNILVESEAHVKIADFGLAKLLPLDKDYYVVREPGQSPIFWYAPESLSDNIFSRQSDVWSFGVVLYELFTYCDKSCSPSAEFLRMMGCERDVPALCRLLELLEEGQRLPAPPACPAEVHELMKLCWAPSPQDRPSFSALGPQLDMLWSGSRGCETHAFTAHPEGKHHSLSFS
# Procedure, shortened: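 KINOMEscan competition-binding profiling at a single concentration of 10,000 nM across a panel that included 395 non-mutant kinases. Binding is read out as percent of control. Kinases with less than 10% of control were counted as hits for the S(10) selectivity score, which is the number of non-mutant hits divided by the number of non-mutant kinases tested.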
# [5] = biological target: T2, Tyrosine-protein kinase Tec (Homo sapiens) (UniProt P42680); test: Binding affinity to wild-type human partial length TEC (L341 to D620 residues) expressed in bacterial expression system assessed as residual binding level at 10000 nM by Kinomescan method relative to control
# T2 sequence (whole entry): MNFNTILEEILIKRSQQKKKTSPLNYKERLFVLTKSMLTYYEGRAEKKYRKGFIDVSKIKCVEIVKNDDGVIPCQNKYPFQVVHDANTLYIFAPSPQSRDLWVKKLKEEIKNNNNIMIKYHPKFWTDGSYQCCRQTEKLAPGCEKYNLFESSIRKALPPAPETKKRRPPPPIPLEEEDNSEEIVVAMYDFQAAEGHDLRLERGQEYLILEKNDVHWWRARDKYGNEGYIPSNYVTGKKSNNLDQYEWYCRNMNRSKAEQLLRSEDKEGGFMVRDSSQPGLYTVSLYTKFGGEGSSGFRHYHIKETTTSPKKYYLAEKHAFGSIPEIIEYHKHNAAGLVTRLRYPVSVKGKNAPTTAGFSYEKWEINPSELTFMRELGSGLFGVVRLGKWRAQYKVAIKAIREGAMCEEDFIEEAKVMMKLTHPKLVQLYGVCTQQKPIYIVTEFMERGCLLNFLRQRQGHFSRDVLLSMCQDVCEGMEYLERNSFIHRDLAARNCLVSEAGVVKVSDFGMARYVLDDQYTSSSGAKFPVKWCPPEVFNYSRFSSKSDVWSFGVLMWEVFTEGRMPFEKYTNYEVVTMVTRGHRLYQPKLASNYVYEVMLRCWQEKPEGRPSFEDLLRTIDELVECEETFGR
# Procedure, shortened: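 KINOMEScan competition binding panel run at 10,000 nM compound, with results expressed as percent of control binding. S(10) is the fraction of non-mutant kinases below 10% of control, out of 395 tested.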
# HCC827 [6] = test: Antitumor activity against human HCC827 cells xenografted in athymic NU-Fox1nu nude mouse assessed as inhibition of tumor growth at 20 to 50 mg/kg, po dosed via gavage for 5 days/week for 2 consecutive weeks; format: functional, organism-based
# Procedure, shortened: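 Male athymic NU-Fox1nu nude mice, 6–8 weeks old, were inoculated subcutaneously at the left flank with 5x10^6 HCC827 (exon 19 Del E746_A750) cells. Oral gavage began at a mean tumor size of about 500 mm³, in 1% methylcellulose/0.5% Tween 80/98.5% water, once daily on days 1-5 and 8-12. Tumor volume (V = 0.5 a × b², caliper) and body weight were tracked.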
# NCI-H1975 = test: Antitumor activity against human NCI-H1975 cells xenografted in nude BALB/c mouse assessed as inhibition of tumor growth at 50 mg/kg, po QD for 15 days relative to control; format: functional
# Procedure, shortened: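 H1975 cells were grown in RPMI1640 with 10% heat-inactivated FBS at 37 °C, 5% CO2, and passaged by trypsin-EDTA. 5x10^6 cells in 0.1 ml PBS were injected subcutaneously at the right flank of BALB/c nude mice. Oral QD dosing for 15 days began at a mean tumor size of 147 mm³, n = 5 per group.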
# [7] = Cmax in rat at 23.6 mg/kg, po; format: ADME, organism-based; parameters: dose 23.6 mg/kg, route oral; conditions: in vivo
# Procedure, shortened: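 Rat pharmacokinetics: single IV injection at 5 mg/kg or oral dosing at 20 mg/kg (23.6 mg/kg oral for one compound). Plasma parameters t1/2, CL, Vss, AUC(0-inf), Cmax, Tmax and oral bioavailability F were derived from the concentration–time profiles.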
# in vivo = conditions: rat, po, 23.6 mg/kg
compound,measurement,setting,value
CN(C)C/C=C/C(=O)Nc1cccc(-c2c(-c3ccccc3)oc3ncnc(N[C@H](CO)c4ccccc4)c23)c1,CC50,HCC827 [1],25 nM
same,IC50,[2],0.033 nM
same,IC50,[3],0.203 nM
same,Activity,[4],0%
same,Activity,[5],5.6%
same,TGI,HCC827 [6],Active
same,TGI,NCI-H1975,34%
same,Cmax,[7],508 ng/mL
same,AUC(0-inf),in vivo,2980 ng·h/mL

# Source: ChEMBL document CHEMBL4414600, “Discovery of a Furanopyrimidine-Based Epidermal Growth Factor Receptor Inhibitor (DBPR112) as a Clinical Candidate for the Treatment of Non-Small Cell Lung Cancer” (J Med Chem, 2019)
